Reference: ChEMBL document CHEMBL5247673, “Discovery of Small Molecules Targeting the Frameshifting Element RNA in SARS-CoV-2 Viral Genome” (ACS Med Chem Lett, 2023)

Assays:
[1] = (§1) Inhibition of programmed -1 ribosomal frameshifting in human MCF7 cells harboring pCherryGFP-CoV2-WT plasmid assessed as inhibition of GFP expression incubated for 30 mins by fluorescence microscopic analysis; type: functional, cell-based; settings: MCF7, 0.5 h
In short: (§2)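 MCF-7 cells were treated with compound at various concentrations and transfected with an mCherry–FSE–GFP reporter: WT, a stop-codon negative control, or an in-frame no-FSE plasmid. GFP expression was the read-out, compared with a DMSO (0 μM) control. Data are mean ± SD of three independent experiments.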

MCF7 = experiment: as §1; type: functional, cell-based; in short: as §2
[2] = Inhibition of programmed -1 ribosomal frameshifting in human MCF7 cells harboring pCherryGFP-CoV2-WT plasmid assessed as inhibition of GFP expression at 50 uM incubated for 30 mins by fluorescence microscopic analysis; type: functional; settings: MCF7, 0.5 h; in short: as §2

CCNCC1CCN(c2c(F)cc3c(=O)c(C(=O)O)cn(CC)c3c2F)C1 (stereo not drawn) [MERAFLOXACIN]
IC50 [1]: 33.5 µM

COc1ccc(-c2nc(NCCN3CCOCC3)c3ccccc3n2)cc1
inhibition (MCF7): Dose-Dependent Effect

COc1ccc(-c2nc(NCCN3CCOCC3)c3cc(OC)ccc3n2)cc1
inhibition at 50 µM [2]: 50%
